# Experimental data: ChEMBL document CHEMBL3751829, “Synthesis and biological evaluation of 3-tetrazolo steroidal analogs: Novel class of 5α-reductase inhibitors” (Bioorg Med Chem, 2016); call rule not given here
# Experiments:
# [1] = Cytotoxicity against human DU145 cells by rapid colorimetric assay; type: functional, cell-based, DU-145
# Procedure, shortened: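 Antiproliferative test on DU-145 cells using the Mosmann method. Seven concentrations were tested in culture medium.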
# Rattus norvegicus [2] = assay: Effect on organ weight in male wistar rat assessed as dorsal prostate tissue weight per 100g at 5ml/kg, po qd measured on 15th day after 24 hrs of last dose (Rvb=50.325+/-7.519 mg/100g); type: functional, Prostate gland
# Rattus norvegicus [3] = assay: Decrease in dorsal prostate organ weight in male wistar rat at 5ml/kg, po qd measured on 15th day after 24 hrs of last dose; type: functional, Prostate gland; set-up: scale not given: the % may be the effect or the level left
# Rattus norvegicus [4] = assay: Decrease in epididymis organ weight in male wistar rat at 5ml/kg, po qd measured on 15th day after 24 hrs of last dose; type: functional; set-up: scale not given: the % may be the effect or the level left
# Rattus norvegicus [5] = assay: Effect on organ weight in male wistar rat assessed as vas deferens tissue weight per 100g at 5ml/kg, po qd measured on 15th day after 24 hrs of last dose (Rvb=67.613+/-3.248 mg/100g); type: functional
# Rattus norvegicus [6] = assay: Effect on organ weight in male wistar rat assessed as adrenal tissue weight per 100g at 5ml/kg, po qd measured on 15th day after 24 hrs of last dose (Rvb=14.762 +/-0.600 mg/100g); type: ADME, organism-based; details: in vivo
# Rattus norvegicus [7] = assay: Decrease in ventral prostate organ weight in male wistar rat at 5ml/kg, po qd measured on 15th day after 24 hrs of last dose; type: functional, Prostate gland; set-up: scale not given: the % may be the effect or the level left
# Rattus norvegicus [8] = assay: Effect on organ weight in male wistar rat assessed as ventral prostate tissue weight per 100g at 5ml/kg, po qd measured on 15th day after 24 hrs of last dose (Rvb=59.494+/- 4.733 mg/100g); type: functional, Prostate gland
# [9] = molecular target: T1, 3-oxo-5-alpha-steroid 4-dehydrogenase 2 (Homo sapiens, UniProt P31213); assay: Inhibition of human 5alpha-2 reductase expressed in HEK293 cells assessed as suppression of conversion of [3]androstenedione incubated for 30 mins by radioactivity-based HPLC analysis; type: cell-based
# T1 sequence (P31213 whole entry): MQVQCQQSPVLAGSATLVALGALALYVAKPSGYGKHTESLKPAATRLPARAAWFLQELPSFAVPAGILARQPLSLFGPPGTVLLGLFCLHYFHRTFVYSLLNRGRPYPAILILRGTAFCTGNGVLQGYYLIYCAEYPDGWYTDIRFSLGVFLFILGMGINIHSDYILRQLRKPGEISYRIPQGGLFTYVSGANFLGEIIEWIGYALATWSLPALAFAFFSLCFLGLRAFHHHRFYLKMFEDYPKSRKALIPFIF
# Procedure, shortened: (§1)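 Stably transfected HEK293 lines expressing 5AR-1 (HEK-I) or 5AR-2 (HEK-II) were sonicated in saccharose/Tris/EDTA buffer. The suspension was incubated at 37 °C for 30 min with 500 nM androstenedione solution plus [3H]androstenedione and an NADP/glucose/G6PDH regenerating system. Test compounds were added in 2% DMSO. The reaction was stopped with ether; steroids were extracted and analysed by radio-HPLC.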
# Rattus norvegicus [10] = assay: Toxicity in male wistar rat assessed induction of mortality at 5ml/kg, po qd measured on 15th day after 24 hrs of last dose; type: organism-based; details: in vivo
# Procedure, shortened: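 Mature male Wistar rats, groups of 5, standard diet. Compounds suspended in 0.50% CMC sodium given orally at 5 ml/kg once daily for 14 days; controls received vehicle only. Animals weighed and killed under ether on day 15, 24 h after last dose.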
# Rattus norvegicus [11] = assay: Decrease in vas deferens organ weight in male wistar rat at 5ml/kg, po qd measured on 15th day after 24 hrs of last dose; type: functional; set-up: scale not given: the % may be the effect or the level left
# [12] = molecular target: T2, 3-oxo-5-alpha-steroid 4-dehydrogenase 2 (Homo sapiens) (UniProt P31213); assay: Inhibition of human 5alpha-2 reductase expressed in HEK293 cells assessed as suppression of conversion of [3]androstenedione at 10 uM incubated for 30 mins by radioactivity-based HPLC analysis; type: cell-based; procedure, shortened: as §1
# T2 sequence (whole entry): T1 sequence (P31213 whole entry)
# Rattus norvegicus [13] = assay: Effect on organ weight in male wistar rat assessed as liver tissue weight per 100g at 5ml/kg, po qd measured on 15th day after 24 hrs of last dose (Rvb=2.994+/- 0.254 g/100g); type: ADME, organism-based; details: in vivo
# Rattus norvegicus [14] = assay: Effect on organ weight in male wistar rat assessed as seminal vesicles tissue weight per 100g at 5ml/kg, po qd measured on 15th day after 24 hrs of last dose (Rvb=175.439+/-12.833 mg/100g); type: ADME, organism-based; details: in vivo
# Rattus norvegicus [15] = assay: Effect on organ weight in male wistar rat assessed testis tissue weight per 100g at 5ml/kg, po qd measured on 15th day after 24 hrs of last dose (Rvb=1054.099+/- 55.648 mg/100g); type: ADME, organism-based; details: in vivo
# Rattus norvegicus [16] = assay: Increase in body weight gain in male wistar rat at 5ml/kg, po qd measured on 15th day after 24 hrs of last dose (Rvb=9.412+/-1.632g%); type: ADME, organism-based; details: in vivo
# Rattus norvegicus [17] = assay: Effect on organ weight in male wistar rat assessed as epididymis tissue weight per 100g at 5ml/kg, po qd measured on 15th day after 24 hrs of last dose (Rvb=187.356+/- 5.961 mg/100g); type: functional
# [18] = molecular target: T3, 3-oxo-5-alpha-steroid 4-dehydrogenase 1 (Homo sapiens) (UniProt P18405); assay: Inhibition of human 5alpha-1 reductase expressed in HEK293 cells assessed as suppression of conversion of [3]androstenedione at 10 uM incubated for 30 mins by radioactivity-based HPLC analysis; type: cell-based; procedure, shortened: as §1
# T3 sequence (whole entry): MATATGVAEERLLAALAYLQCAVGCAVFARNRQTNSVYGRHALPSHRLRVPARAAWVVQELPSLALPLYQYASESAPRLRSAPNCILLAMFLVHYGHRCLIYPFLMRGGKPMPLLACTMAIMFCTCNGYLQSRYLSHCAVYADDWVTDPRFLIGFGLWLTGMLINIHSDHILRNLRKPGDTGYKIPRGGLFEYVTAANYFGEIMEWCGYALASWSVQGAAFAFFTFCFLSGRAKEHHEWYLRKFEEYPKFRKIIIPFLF
# [19] = molecular target: T2, 3-oxo-5-alpha-steroid 4-dehydrogenase 2 (Homo sapiens); assay: Inhibition of human 5alpha-2 reductase expressed in HEK293 cells assessed as suppression of conversion of [3]androstenedione at 2 uM incubated for 30 mins by radioactivity-based HPLC analysis; type: cell-based; procedure, shortened: as §1
# [20] = Homo sapiens, DU-145, read-out: IC50
smiles,measurement,setting,value
CCN1C(=O)CC[C@H]2[C@@H]3CC=C4C=C(c5nnn[nH]5)CC[C@]4(C)[C@H]3CC[C@@]21C,IC50,[1]; du-145,ND(Unstable)
C=CCN1C(=O)CC[C@H]2[C@@H]3CC=C4C=C(c5nnn[nH]5)CC[C@]4(C)[C@H]3CC[C@@]21C,Activity,Rattus norvegicus [2],41.802 mg
same,Activity,Rattus norvegicus [3],16.94%
same,Activity,Rattus norvegicus [4],9.3%
same,IC50,[1]; [20],496000 nM
same,Activity,Rattus norvegicus [5],42.548 mg
same,Activity,Rattus norvegicus [6],24.261 mg
same,Activity,Rattus norvegicus [7],33.61%
same,Activity,Rattus norvegicus [8],39.499 mg
same,IC50,[9],157 nM
same,Activity,Rattus norvegicus [10],Non-toxic
same,Activity,Rattus norvegicus [11],37.07%
same,inhibition,[12],100%
same,Activity,Rattus norvegicus [13],3.548 g
same,Activity,Rattus norvegicus [14],141.816 mg
same,Activity,Rattus norvegicus [15],1318.403 mg
same,Activity,Rattus norvegicus [16],19.229 g%
same,Activity,Rattus norvegicus [17],169.924 mg
same,inhibition,[18],31.7%
same,inhibition,[19],94.7%
CC(=O)n1nnnc1C1=CC2=CC[C@@H]3[C@H](CC[C@]4(C)NC(=O)CC[C@@H]34)[C@@]2(C)CC1,IC50,[1]; du-145,ND(Unstable)
CN1C(=O)CC[C@H]2[C@@H]3CC=C4C=C(c5nnn[nH]5)CC[C@]4(C)[C@H]3CC[C@@]21C,Activity,Rattus norvegicus [2],44.593 mg
same,Activity,Rattus norvegicus [3],11.39%
same,Activity,Rattus norvegicus [4],9.03%
same,IC50,[1]; [20],389000 nM
same,Activity,Rattus norvegicus [5],59.796 mg
same,Activity,Rattus norvegicus [6],16.362 mg
same,Activity,Rattus norvegicus [7],29.94%
same,Activity,Rattus norvegicus [8],41.684 mg
same,IC50,[9],274 nM
same,Activity,Rattus norvegicus [10],Non-toxic
same,Activity,Rattus norvegicus [11],11.56%
same,inhibition,[12],91.2%
same,Activity,Rattus norvegicus [13],3.328 g
same,Activity,Rattus norvegicus [14],199.778 mg
same,Activity,Rattus norvegicus [15],1233.129 mg
same,Activity,Rattus norvegicus [16],15.456 g%
same,Activity,Rattus norvegicus [17],170.447 mg
same,inhibition,[18],6.4%
same,inhibition,[19],84.3%
C[C@]12CCC(c3nnn[nH]3)=CC1=CC[C@@H]1[C@@H]2CC[C@]2(C)NC(=O)CC[C@@H]12,Activity,Rattus norvegicus [2],31.548 mg
same,Activity,Rattus norvegicus [3],37.31%
same,Activity,Rattus norvegicus [4],11.09%
same,IC50,[1]; du-145,Not Active
same,Activity,Rattus norvegicus [5],42.532 mg
same,Activity,Rattus norvegicus [6],16.421 mg
same,Activity,Rattus norvegicus [7],24.79%
same,Activity,Rattus norvegicus [8],44.744 mg
same,IC50,[9],220 nM
same,Activity,Rattus norvegicus [10],Non-toxic
same,Activity,Rattus norvegicus [11],37.09%
same,inhibition,[12],100%
same,Activity,Rattus norvegicus [13],3.215 g
same,Activity,Rattus norvegicus [14],183.148 mg
same,Activity,Rattus norvegicus [15],1152.287 mg
same,Activity,Rattus norvegicus [16],15.498 g%
same,Activity,Rattus norvegicus [17],166.584 mg
same,inhibition,[18],9.6%
same,inhibition,[19],90.6%
C[C@]12CC[C@H]3[C@@H](CCC4=CC(=O)CC[C@@]43C)[C@@H]1CC[C@@H]2O [TESTOSTERONE],Activity,Rattus norvegicus [2],45.124 mg
same,Activity,Rattus norvegicus [5],55.097 mg
same,Activity,Rattus norvegicus [6],13.969 mg
same,Activity,Rattus norvegicus [8],70.923 mg
same,Activity,Rattus norvegicus [13],3.292 g
same,Activity,Rattus norvegicus [14],167.305 mg
same,Activity,Rattus norvegicus [15],1108.457 mg
same,Activity,Rattus norvegicus [16],3.767 g%
same,Activity,Rattus norvegicus [17],171.193 mg
